ChEMBL document CHEMBL4261561, “Thiosemicarbazone-based selective proliferation inactivators inhibit gastric cancer cell growth, invasion, and migration” (Medchemcomm, 2017)
One block for each compound: values may come before it. Activity calls are given as the source filed them. No cut-off for these calls is given here.

What was measured:
[1] = system: MGC-803; assay: Antiproliferative activity against human MGC803 cells after 72 hrs by MTT assay; assay type: functional, cell-based; settings: MGC-803, 72 h
Summary of the method: (§1)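 Exponentially growing cells were seeded at about 3×10^3 per well and left 24 h, then given fresh medium with a range of compound concentrations for 72 h. MTT solution (5 mg/mL) was added for another 4 h. Medium was removed, formazan was dissolved in DMSO, and absorbance was read at 570 nm. IC50 was derived statistically.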

[2] = system: SMMC-7721; assay: Antiproliferative activity against human SMMC7721 cells after 72 hrs by MTT assay; assay type: functional, cell-based; settings: SMMC-7721, 72 h; summary of the method: as §1
[3] = system: MCF7; assay: Antiproliferative activity against human MCF7 cells after 72 hrs by MTT assay; assay type: functional, cell-based; settings: MCF7, 72 h; summary of the method: as §1
[4] = system: MGC-803; assay: Induction of apoptosis in human MGC803 cells assessed as up-regulation of Bax expression after 48 hrs by Western blot analysis; assay type: functional, cell-based
Summary of the method: (§2)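 Treated MGC-803 cells were lysed on ice for 30 min in NP-40/SDS/deoxycholate/PMSF buffer. Equal protein was separated by SDS-PAGE and transferred to 0.22 µm nitrocellulose. Membranes were blocked 2 h in 5% nonfat milk/PBS, probed with primary antibody at 4°C overnight, then incubated with secondary antibody for 2 h.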

[5] = system: MGC-803; assay: Induction of apoptosis in human MGC803 cells after 48 hrs by Annexin-V/propidium iodide staining based flow cytometric analysis; assay type: functional, cell-based
[6] = system: GES1; assay: Cytotoxicity against human GES-1 cells after 72 hrs by MTT assay; assay type: cell-based; settings: GES1, 72 h; summary of the method: as §1
[7] = system: MGC-803; assay: Induction of apoptosis in human MGC803 cells assessed as formation of apoptotic bodies up to 0.5 uM after 48 hrs by Hoechst 33258 staining based fluorescence microscopic method; assay type: functional, cell-based
Summary of the method: (§3)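 About 2×10^5 MGC-803 cells per well were treated after attachment with increasing compound concentrations for 48 h. They were fixed and stained with 20 µg/mL Hoechst-33258 for 30 min in the dark, then PBS-washed three times and viewed by fluorescence microscopy under UV excitation. Apoptotic cells were scored by nuclear condensation and fragmentation.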

[8] = system: MGC-803; assay: Cell cycle arrest in human MGC803 cells assessed as accumulation at S phase at 0.5 uM after 48 hrs by propidium iodide staining-based flow cytometric method (reference value: 28.84%); assay type: functional
[9] = system: MGC-803; assay: Induction of apoptosis in human MGC803 cells assessed as early apoptotic cells at 0.5 uM after 48 hrs by Annexin-V/propidium iodide staining based flow cytometric analysis (reference value: 3.4%); assay type: functional
[10] = system: MGC-803; assay: Induction of apoptosis in human MGC803 cells assessed as necrotic cells at 0.25 uM after 48 hrs by Annexin-V/propidium iodide staining based flow cytometric analysis (reference value: 0.1%); assay type: functional
[11] = system: MGC-803; assay: Induction of apoptosis in human MGC803 cells assessed as down regulation of Bcl-2 expression after 48 hrs by Western blot analysis; assay type: functional, cell-based; summary of the method: as §2
[12] = system: MGC-803; assay: Induction of apoptosis in human MGC803 cells assessed as chromatin shrinkage up to 0.5 uM after 48 hrs by Hoechst 33258 staining based fluorescence microscopic method; assay type: functional, cell-based; summary of the method: as §3
[13] = system: MGC-803; assay: Induction of apoptosis in human MGC803 cells assessed as necrotic cells at 0.1 uM after 48 hrs by Annexin-V/propidium iodide staining based flow cytometric analysis (reference value: 0.1%); assay type: functional
[14] = system: MGC-803; assay: Cell cycle arrest in human MGC803 cells assessed as accumulation at S phase at 0.1 uM after 48 hrs by propidium iodide staining-based flow cytometric method (reference value: 28.84%); assay type: functional
[15] = system: MGC-803; assay: Cell cycle arrest in human MGC803 cells assessed as accumulation at S phase after 48 hrs by propidium iodide staining-based flow cytometric method; assay type: functional
[16] = system: MGC-803; assay: Cell cycle arrest in human MGC803 cells assessed as accumulation at G2 phase at 0.25 uM after 48 hrs by propidium iodide staining-based flow cytometric method (reference value: 10.60%); assay type: functional
[17] = system: MGC-803; assay: Antimigratory activity against human MGC803 cells after 48 hrs by wound healing assay; assay type: functional, cell-based
Summary of the method: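 Confluent monolayers were scratched with a sterile pipette tip and PBS-washed. Cells were then cultured in medium containing only 1% FBS with varied compound concentrations for 48 h. Wounds were photographed under an inverted microscope at 0 h and 48 h.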

[18] = system: MGC-803; assay: Induction of apoptosis in human MGC803 cells assessed as early apoptotic cells at 0.25 uM after 48 hrs by Annexin-V/propidium iodide staining based flow cytometric analysis (reference value: 3.4%); assay type: functional
[19] = system: MGC-803; assay: Anticlonogenic activity against human MGC803 cells at 0.1 to 0.5 uM after 7 to 14 days by crystal violet staining based assay; assay type: functional, cell-based
Summary of the method: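 MGC-803 cells were seeded at about 1×10^3 per well and left 24 h, then grown 14 days in fresh medium with varied compound concentrations. Cells were PBS-washed, fixed in 4% paraformaldehyde for 30 min, and stained with 1% crystal violet for 30 min at 37°C before colonies were washed clear.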

[20] = system: MGC-803; assay: Down regulation of N-cadherin protein expression in human MGC803 cells up to 0.5 uM after 48 hrs by Western blot analysis; assay type: functional, cell-based; summary of the method: as §2
[21] = system: MGC-803; assay: Cell cycle arrest in human MGC803 cells assessed as accumulation at G1 phase at 0.5 uM after 48 hrs by propidium iodide staining-based flow cytometric method (reference value: 60.55%); assay type: functional
[22] = system: MGC-803; assay: Antiproliferative activity against human MGC803 cells after 48 hrs by MTT assay; assay type: functional, cell-based; settings: MGC-803, 48 h
[23] = system: MGC-803; assay: Potency index, ratio of 3-AP IC50 to test compound IC50 for human MGC803 cells after 72 hrs by MTT assay; assay type: functional
[24] = system: MGC-803; assay: Cell cycle arrest in human MGC803 cells assessed as accumulation at G1 phase at 0.1 uM after 48 hrs by propidium iodide staining-based flow cytometric method (reference value: 60.55%); assay type: functional
[25] = system: MGC-803; assay: Cell cycle arrest in human MGC803 cells assessed as accumulation at G1 phase at 0.25 uM after 48 hrs by propidium iodide staining-based flow cytometric method (reference value: 60.55%); assay type: functional
[26] = system: MGC-803; assay: Induction of apoptosis in human MGC803 cells assessed as late apoptotic cells at 0.25 uM after 48 hrs by Annexin-V/propidium iodide staining based flow cytometric analysis (reference value: 0.3%); assay type: functional
[27] = system: MGC-803; assay: Induction of apoptosis in human MGC803 cells assessed as late apoptotic cells at 0.1 uM after 48 hrs by Annexin-V/propidium iodide staining based flow cytometric analysis (reference value: 0.3%); assay type: functional
[28] = system: MGC-803; assay: Induction of apoptosis in human MGC803 cells assessed as viable cells at 0.1 uM after 48 hrs by Annexin-V/propidium iodide staining based flow cytometric analysis (reference value: 96.1%); assay type: functional; settings: MGC-803, 48 h, read-out: Activity
[29] = system: MGC-803; assay: Antiproliferative activity against human MGC803 cells after 24 hrs by MTT assay; assay type: functional, cell-based; settings: MGC-803, 24 h
[30] = system: MGC-803; assay: Induction of apoptosis in human MGC803 cells assessed as cell rounding up to 0.5 uM after 48 hrs by Hoechst 33258 staining based fluorescence microscopic method; assay type: functional; summary of the method: as §3
[31] = system: MGC-803; assay: Anti-invasive activity against human MGC803 cells after 48 hrs by Hoechst 33258 staining based matrigel coated transwell assay; assay type: functional, cell-based
Summary of the method: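 This was an invasion variant of the transwell assay, with the upper chamber precoated with Matrigel. MGC-803 cells in 1% FBS medium with varied compound concentrations were placed above 20% FBS medium. After 48 h, cells were methanol-fixed, stained with 20 µg/mL Hoechst-33258 for 30 min in the dark, and imaged.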

[32] = system: MGC-803; assay: Induction of apoptosis in human MGC803 cells assessed as viable cells at 0.25 uM after 48 hrs by Annexin-V/propidium iodide staining based flow cytometric analysis (reference value: 96.1%); assay type: functional; settings: MGC-803, 48 h, read-out: Activity
[33] = system: MGC-803; assay: Induction of apoptosis in human MGC803 cells assessed as necrotic cells at 0.5 uM after 48 hrs by Annexin-V/propidium iodide staining based flow cytometric analysis (reference value: 0.1%); assay type: functional
[34] = system: MGC-803; assay: Cell cycle arrest in human MGC803 cells assessed as accumulation at S phase at 0.25 uM after 48 hrs by propidium iodide staining-based flow cytometric method (reference value: 28.84%); assay type: functional
[35] = system: MGC-803; assay: Cell cycle arrest in human MGC803 cells assessed as accumulation at G2 phase at 0.5 uM after 48 hrs by propidium iodide staining-based flow cytometric method (reference value: 10.60%); assay type: functional
[36] = system: MGC-803; assay: Induction of apoptosis in human MGC803 cells assessed as early apoptotic cells at 0.1 uM after 48 hrs by Annexin-V/propidium iodide staining based flow cytometric analysis (reference value: 3.4%); assay type: functional
[37] = system: MGC-803; assay: Induction of apoptosis in human MGC803 cells assessed as late apoptotic cells at 0.5 uM after 48 hrs by Annexin-V/propidium iodide staining based flow cytometric analysis (reference value: 0.3%); assay type: functional
[38] = system: MGC-803; assay: Up-regulation of E-cadherin protein expression in human MGC803 cells up to 0.5 uM after 48 hrs by Western blot analysis; assay type: functional, cell-based; summary of the method: as §2
[39] = system: MGC-803; assay: Antimigratory activity against human MGC803 cells after 48 hrs by Hoechst 33258 staining based transwell assay; assay type: functional, cell-based
Summary of the method: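 This was a transwell migration set-up. MGC-803 cells in medium with 1% FBS and varied compound concentrations went into the upper chamber, with 20% FBS medium below. After 48 h, chambers were PBS-washed and migrated cells were methanol-fixed. They were stained with 20 µg/mL Hoechst-33258 for 30 min in the dark and imaged on a high-content system.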

[40] = system: MGC-803; assay: Induction of apoptosis in human MGC803 cells assessed as viable cells at 0.5 uM after 48 hrs by Annexin-V/propidium iodide staining based flow cytometric analysis (reference value: 96.1%); assay type: functional; settings: MGC-803, 48 h, read-out: Activity
[41] = system: MGC-803; assay: Cell cycle arrest in human MGC803 cells assessed as accumulation at G2 phase at 0.1 uM after 48 hrs by propidium iodide staining-based flow cytometric method (reference value: 10.60%); assay type: functional

Compound: COc1ccc(/C=N/NC(=S)N2CCOCC2)c(O)c1
IC50 [1]: 56.1 µM
IC50 [2]: 38.3 µM
IC50 [3]: > 64 µM

Compound: COc1cc(/C=N/NC(=S)N2CCOCC2)cc(OC)c1OC
IC50 [1]: > 64 µM
IC50 [2]: > 64 µM
IC50 [3]: > 64 µM

Compound: C/C(=N\NC(=S)N1CCOCC1)c1ccccc1
IC50 [1]: 32.6 µM
IC50 [2]: > 64 µM
IC50 [3]: 44.6 µM

Compound: Oc1ccc2ccccc2c1/C=N/NC(=S)N1CCOCC1
IC50 [1]: > 64 µM
IC50 [2]: 44.9 µM
IC50 [3]: > 64 µM

Compound: Oc1ccccc1/C=N/NC(=S)N1CCOCC1
IC50 [1]: 29.2 µM
IC50 [2]: 37.3 µM
IC50 [3]: > 64 µM

Compound: Oc1ccc(Cl)cc1/C=N/NC(=S)N1CCOCC1
IC50 [1]: 16.3 µM
IC50 [2]: 35.3 µM
IC50 [3]: > 64 µM

Now those with a lower IC50 [1], led by results:

IC50 [1]: 2.42 µM
IC50 [2]: 34.1 µM
IC50 [3]: 12.4 µM
Compound: Oc1ccccc1/C=N/NC(=S)Nc1ccccc1

IC50 [1]: 0.93 µM
IC50 [2]: 19.2 µM
IC50 [22]: 9.22 µM
IC50 [29]: > 64 µM
IC50 [3]: 9.99 µM
Compound: C/C(=N\NC(=S)Nc1ccccc1)c1cc(Cl)ccc1O
Activity [4]: Dose-dependent effect
Activity [5]: Dose-dependent effect
IC50 [6]: 27.9 µM
Activity [7]: Active
Activity [8]: 51.85%
Activity [9]: 30%
Activity [10]: 0.2%
Activity [11]: Dose-dependent effect
Activity [12]: Active
Activity [13]: 0.1%
Activity [14]: 32.82%
Activity [15]: Dose-dependent effect
Activity [16]: 0%
Activity [17]: Dose-dependent effect
Activity [18]: 15.1%
Activity [19]: Active
Activity [20]: Active
Activity [21]: 48.15%
Ratio IC50 [23]: 10
Activity [24]: 57.45%
Activity [25]: 53.93%
Activity [26]: 1.3%
Activity [27]: 0.4%
viability at 0.1 µM [28]: 89%
Activity [30]: Active
Activity [31]: Dose-dependent effect
viability at 0.25 µM [32]: 83.5%
Activity [33]: 0.3%
Activity [34]: 46.07%
Activity [35]: 0%
Activity [36]: 10.5%
Activity [37]: 2.3%
Activity [38]: Active
Activity [39]: Dose-dependent effect
viability at 0.5 µM [40]: 67.4%
Activity [41]: 9.73%

IC50 [1]: 9.68 µM
IC50 [2]: 42.8 µM
IC50 [3]: 18.9 µM
Compound: NC(=S)N/N=C/c1ncccc1N [TRIAPINE]
IC50 [6]: 5.4 µM
